The results in this text go back to ChEMBL document CHEMBL3414425, “Synthesis and biological evaluation of new imidazo[2,1-b][1,3,4]thiadiazole-benzimidazole derivatives” (Eur J Med Chem, 2015).

Converted amounts (≈) assume the structure as drawn. The source made the active and inactive calls. No cut-off for these calls is given here.

The subject of data set [1] is Pseudomonas aeruginosa. Put plainly: Antibacterial activity against Pseudomonas aeruginosa at 1 mg/ml incubated for 18 hrs by well plate technique. Format: functional. The note with it: for zone of inhibition at 1000 µg/mL: read-out: DIZ. Summed up:
(§1)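 Bacteria kept on nutrient agar at 37 °C, grown statically in nutrient broth (start ~10-100 cfu/mL) at 37 °C for 18-24 h. Suspensions diluted in saline and spread on nutrient agar, then wells cut with a cork borer. Compound in DMSO at 1 or 0.5 mg/mL added to wells, 37 °C, 18 h. Inhibition zone diameter measured minus DMSO value; triplicate; streptomycin standard.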

The test system of data set [2] is Salmonella typhi. The data set can be described thus: Antibacterial activity against Salmonella typhi at 0.5 mg/ml incubated for 18 hrs by well plate technique. Format: functional, Salmonella enterica subsp. enterica serovar Typhi. The note with it: for zone of inhibition at 500 µg/mL: Salmonella enterica, read-out: DIZ; for diameter of the inhibition zone (DIZ): Salmonella enterica subsp. enterica serovar Typhi. In outline: (§2)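 Well diffusion on nutrient agar; strains kept on nutrient agar at 37 °C, grown statically in nutrient broth 18-24 h at 37 °C, diluted in saline, 0.1 ml spread per plate. Compounds in DMSO at 1 and 0.5 mg/mL added to cork-bored wells; 18 h at 37 °C. Inhibition zone diameter measured, DMSO value subtracted; triplicate; streptomycin reference.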

Data set [3] concerns Aspergillus flavus. Put plainly: Antifungal activity against Aspergillus flavus at 0.5 mg/ml incubated for 3 days. Format: functional. The note with it: for zone of inhibition at 500 µg/mL: 72 h, read-out: IZ. Summed up: (§3)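 Well plate method on potato dextrose agar. Fungal stock suspended in distilled water with Tween 80 and swabbed over plates. Samples in DMSO at 1 and 0.5 mg/mL added to wells, incubated 25 °C for 3 days, then scored for inhibition zones; fluconazole standard.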

In data set [4] the test system is Chrysosporium keratinophilum. The data set can be described thus: Antifungal activity against Chrysosporium keratinophilum at 0.5 mg/ml incubated for 3 days. The note with it: for zone of inhibition at 500 µg/mL: 72 h, read-out: IZ. Format: functional. Summed up: as §3
Data set [5] is described as follows: Antioxidant activity assessed as DPPH radical scavenging activity incubated for 10 mins by UV-visible spectrometry. Format: physicochemical. Summed up:
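DPPH free-radical scavenging; absorbance read at 517 nm against a methanol blank. % scavenging = (A control − A sample)/A control × 100.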

In data set [6] the test system is Chrysosporium keratinophilum. The data set can be described thus: Antifungal activity against Chrysosporium keratinophilum at 1 mg/ml incubated for 3 days. Format: functional. The note with it: for zone of inhibition at 1000 µg/mL: 72 h, read-out: IZ. Summed up: as §3
The subject of data set [7] is Salmonella typhi. The data set can be described thus: Antibacterial activity against Salmonella typhi at 1 mg/ml incubated for 18 hrs by well plate technique. Format: functional, Salmonella enterica subsp. enterica serovar Typhi. The note with it: for zone of inhibition at 1000 µg/mL: Salmonella enterica, read-out: DIZ; for diameter of the inhibition zone (DIZ): Salmonella enterica subsp. enterica serovar Typhi. In outline:
as §2

Data set [8] deals with Staphylococcus aureus. Put plainly: Antibacterial activity against Staphylococcus aureus at 0.5 mg/ml incubated for 18 hrs by well plate technique. Format: functional. The note with it: for zone of inhibition at 500 µg/mL: read-out: DIZ. In outline: as §1
The test system of data set [9] is Pseudomonas aeruginosa. Put plainly: Antibacterial activity against Pseudomonas aeruginosa at 0.5 mg/ml incubated for 18 hrs by well plate technique. Format: functional. The note with it: for zone of inhibition at 500 µg/mL: read-out: DIZ. Summed up: as §1
Data set [10] relates to Candida albicans. Put plainly: Antifungal activity against Candida albicans at 0.5 mg/ml incubated for 3 days. Format: functional. The note with it: for zone of inhibition at 500 µg/mL: 72 h, read-out: IZ. Summed up:
as §3

The subject of data set [11] is Escherichia coli. The data set can be described thus: Antibacterial activity against Escherichia coli at 0.5 mg/ml incubated for 18 hrs by well plate technique. The note with it: for zone of inhibition at 500 µg/mL: read-out: DIZ. Format: functional. In outline: as §1
Data set [12] has as its system Candida albicans. Put plainly: Antifungal activity against Candida albicans at 1 mg/ml incubated for 3 days. The note with it: for zone of inhibition at 1000 µg/mL: 72 h, read-out: IZ. Format: functional. In outline: as §3
Data set [13] relates to Escherichia coli. The data set can be described thus: Antibacterial activity against Escherichia coli at 1 mg/ml incubated for 18 hrs by well plate technique. Format: functional. The note with it: for zone of inhibition at 1000 µg/mL: read-out: DIZ. Summed up:
as §1

Data set [14] has as its system Staphylococcus aureus. The data set can be described thus: Antibacterial activity against Staphylococcus aureus at 1 mg/ml incubated for 18 hrs by well plate technique. Format: functional. The note with it: for zone of inhibition at 1000 µg/mL: read-out: DIZ. Summed up: as §1
The test system of data set [15] is Mycobacterium tuberculosis. The data set can be described thus: Antitubercular activity against Mycobacterium tuberculosis H37Rv ATCC 27294/XDR-TB incubated for 28 days by agar dilution method. The note with it: 672 h. Format: functional. Summed up: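 Agar dilution: two-fold dilutions in Middlebrook 7H11 agar with OADC. Inoculum from fresh 7H11/OADC slants adjusted to 1 mg/mL wet weight in 0.05% Tween 80 saline, diluted 10^-2 (~10⁷ cfu/mL); 5 µL spotted per tube. Incubated 37 °C; MIC, lowest concentration fully inhibiting growth, read after 28 days, in triplicate.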

The test system of data set [16] is Aspergillus flavus. Put plainly: Antifungal activity against Aspergillus flavus at 1 mg/ml incubated for 3 days. Format: functional. The note with it: for zone of inhibition at 1000 µg/mL: 72 h, read-out: IZ. In outline:
as §3

Take `COc1ccc(-c2nc3sc(-c4ccc(Cl)cc4)nn3c2-c2nc3ccccc3[nH]2)cc1`: the zone of inhibition at 1000 µg/mL was 2 mm in data set [1], 3 mm in data set [7], 3 mm in data set [13] and 3 mm in data set [14]. The zone of inhibition at 500 µg/mL in [2] worked out at 1 mm; in [8], 2 mm; in data set [9], 1 mm; in data set [11], 1 mm. Also, the “inhibition zone (IZ)” value in data set [3], in data set [4], in data set [6], in [10], in [12] and in data set [16] was “inactive” each time. The “inhibition (INH)” value in data set [5] came to 20.9%. In addition, inhibition of growth in data set [15] (MIC) required 12.5 µg/mL (≈ 27.3 µM).

Take `COc1ccc(-c2nc3sc(-c4ccc(C)cc4)nn3c2-c2nc3cc([N+](=O)[O-])ccc3[nH]2)cc1`: the “diameter of the inhibition zone (DIZ)” value in [1], in [2], in data set [7], in [8], in data set [9] and in data set [11] was “inactive” throughout. In addition, the “diameter of the inhibition zone (DIZ)” value in [13] and in data set [14] was “inactive” in each case. Moreover, the “inhibition zone (IZ)” value in data set [3], in [4], in [6], in [10], in data set [12] and in data set [16] was “inactive” throughout. The “inhibition (INH)” value in data set [5] stood at 25.1%. The compound further displayed an MIC in data set [15] of 12.5 µg/mL (≈ 25.9 µM).

For `COc1ccc(-c2nc3sc(-c4ccc(F)cc4)nn3c2-c2nc3cc([N+](=O)[O-])ccc3[nH]2)cc1`, the zone of inhibition at 1000 µg/mL in [1] worked out at 6 mm; in data set [6] it was 4 mm; in data set [7] it was 4 mm; in [12], 5 mm; in data set [13] it was 5 mm; in data set [14] it was 5 mm. In addition, the zone of inhibition at 1000 µg/mL in data set [16] is 5 mm. Also, the zone of inhibition at 500 µg/mL in data set [2] was determined as 3 mm; in data set [3] it was 3 mm; in data set [4], 2 mm; in data set [8] it was 3 mm; in data set [9], 3 mm; in data set [10], 2 mm. In addition, the zone of inhibition at 500 µg/mL in data set [11] stood at 3 mm. The “inhibition (INH)” value in data set [5] is 30.8%. The MIC in data set [15] was 12.5 µg/mL (≈ 25.7 µM).

Turning to `COc1ccc(-c2nc3sc(-c4ccccc4Cl)nn3c2-c2nc3cc([N+](=O)[O-])ccc3[nH]2)cc1`, the “diameter of the inhibition zone (DIZ)” value in data set [1], in data set [2], in data set [7], in data set [8], in data set [9] and in data set [11] was “inactive” throughout. Moreover, the “diameter of the inhibition zone (DIZ)” value in data set [13] and in data set [14] was “inactive” each time. The “inhibition zone (IZ)” value in data set [3], in data set [4], in [6], in [10], in [12] and in data set [16] was “inactive” each time. The “inhibition (INH)” value in data set [5] worked out at 22.1%. The same compound registered an MIC in data set [15] of 50 µg/mL (≈ 99.4 µM).

Turning to `Cc1ccc(-c2nc3sc(-c4ccc(Cl)cc4)nn3c2-c2nc3cc(Cl)ccc3[nH]2)cc1`, the zone of inhibition at 1000 µg/mL in data set [1] amounted to 4 mm; in data set [6] it was 3 mm; in data set [7] it was 3 mm; in data set [12], 4 mm; in data set [13], 4 mm; in data set [14], 3 mm. Moreover, in data set [16], the zone of inhibition at 1000 µg/mL was found to be 3 mm. The zone of inhibition at 500 µg/mL in [2] was found to be 2 mm; in data set [3], 2 mm; in data set [4], 2 mm; in data set [8] it was 3 mm; in data set [9], 3 mm; in data set [10], 3 mm. Also, in data set [11], the zone of inhibition at 500 µg/mL came to 2 mm. Besides, in data set [5], the “inhibition (INH)” value amounted to 31.9%. Moreover, inhibition of growth in data set [15] (MIC) required 25 µg/mL (≈ 52.5 µM).

Take `Cc1nn2c(-c3nc4ccccc4[nH]3)c(-c3ccc(Cl)cc3)nc2s1`: the zone of inhibition at 1000 µg/mL in [1] was 5 mm; in data set [6], 7 mm; in [7] it was 3 mm; in data set [12], 6 mm; in [13], 4 mm; in data set [14] it was 4 mm. Further, the zone of inhibition at 1000 µg/mL in data set [16] came out at 6 mm. Also, the zone of inhibition at 500 µg/mL in [2] was found to be 1 mm; in data set [3] it was 5 mm; in data set [4], 6 mm; in data set [8], 3 mm; in data set [9], 3 mm; in data set [10], 4 mm. Moreover, the zone of inhibition at 500 µg/mL in data set [11] was found to be 3 mm. In addition, in [5], the “inhibition (INH)” value came out at 28.8%. Further, the minimum inhibitory concentration (MIC) in data set [15] came out at 25 µg/mL (≈ 68.3 µM).

In the case of `COc1ccc(-c2nc3sc(-c4ccc(C)cc4)nn3c2-c2nc3ccccc3[nH]2)cc1`, the “diameter of the inhibition zone (DIZ)” value in data set [1], in data set [2], in data set [7], in data set [8], in data set [9] and in [11] was “inactive” throughout. The “diameter of the inhibition zone (DIZ)” value in data set [13] and in [14] was “inactive” each time. Besides, the “inhibition zone (IZ)” value in data set [3], in data set [4], in [6], in data set [10], in data set [12] and in data set [16] was “inactive” in each case. Moreover, in data set [5], the “inhibition (INH)” value was found to be 21.6%. In data set [15], this compound came in with an MIC of 12.5 µg/mL (≈ 28.6 µM).

With `COc1ccc(-c2nc3sc(-c4ccc(F)cc4)nn3c2-c2nc3cc(Cl)ccc3[nH]2)cc1`, the zone of inhibition at 1000 µg/mL amounted to 2 mm in [1]; 4 mm in data set [6]; 3 mm in data set [7]; 5 mm in [12]; 5 mm in [13]; 4 mm in [14]. In [16], the zone of inhibition at 1000 µg/mL came to 4 mm. In addition, the zone of inhibition at 500 µg/mL in [2] was determined as 0 mm; in data set [3], 2 mm; in data set [4] it was 1 mm; in data set [8] it was 1 mm; in data set [9] it was 1 mm; in data set [10], 2 mm. Moreover, in data set [11], the zone of inhibition at 500 µg/mL stood at 1 mm. Besides, the “inhibition (INH)” value in [5] stood at 38.6%. In addition, in data set [15], the MIC came out at 50 µg/mL (≈ 105 µM).

Regarding `Cc1ccc(-c2nc3sc(C)nn3c2-c2nc3cc([N+](=O)[O-])ccc3[nH]2)cc1`, the “diameter of the inhibition zone (DIZ)” value in [1], in [2], in data set [7], in data set [8], in data set [9] and in data set [11] was “inactive” in each case. Moreover, the “diameter of the inhibition zone (DIZ)” value in [13] and in [14] was “inactive” throughout. In addition, the “inhibition zone (IZ)” value in data set [3], in [4], in [6], in data set [10], in data set [12] and in data set [16] was “inactive” each time. Further, the “inhibition (INH)” value in data set [5] is 28.9%. For the same compound, it took 50 µg/mL (≈ 128 µM) to inhibit growth in data set [15] (MIC).

In general, MIC refers to the least concentration at which growth counts as inhibited.
